From ChEMBL document CHEMBL1828628, “Discovery of a tetrahydroisoquinoline-based hydroxamic acid derivative (ZYJ-34c) as histone deacetylase inhibitor with potent oral antitumor activities” (J Med Chem, 2011)
Activity calls are given as the source filed them. The calls are words filed in the database; no cut-off is given here.

Experiments:
[1] = molecular target: 72 kDa type IV collagenase (Homo sapiens) (UniProt P08253); assay: Inhibition of MMP2
Mus musculus [2] = assay: Toxicity in human HCT116 cells xenografted BALB/c nu mouse assessed as change in body weight at 90 mg/kg, po qd for 19 days; type: organism-based, HCT-116; set-up: dose 90 mg/kg, route oral; settings: in vivo, 456 h
How it was run: (§1)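 Female BALB/c-nu mice, 5–6 weeks old, bearing subcutaneous right-flank xenografts. Mice were randomized 6 per group at about 100 mm3 tumor size. Dosing was oral or intraperitoneal for 19 days; controls received an equal volume of PBS containing DMSO. Body weight was monitored regularly during treatment, and tumors were measured by caliper every three days.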

H22 = assay: Antitumor activity against mouse H22 cells xenografted in Kunming mouse assessed as reduction of pulmonary metastatic nodes in lungs at 60 mg/kg, po qd for 14 days; type: functional, organism-based; set-up: dose 60 mg/kg
MDA-MB-231 [3] = assay: Antitumor activity against human MDA-MB-231 cells xenografted in BALB/c nu mouse assessed as tumor growth inhibition at 60 mg/kg, ip qd for 19 days relative to control; type: functional; settings: route intraperitoneal
How it was run: (§2)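 Female athymic BALB/c-nu mice, 5–6 weeks old, were inoculated subcutaneously in the right flank with RPMI1640/10% FBS-cultured tumor cells (5 × 10^6 for MDA-MB-231). At about 100 mm3 (~10 days), mice were randomized 6 per group and dosed orally or intraperitoneally for 19 days. Vehicle controls received PBS containing DMSO. TGI = (control − treated mean tumor weight)/control mean tumor weight, at end of treatment.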

MCF7 = assay: Antiproliferative activity against human MCF7 cells after 48 hrs by MTT assay; type: functional, cell-based; settings: MCF7, 48 h
[4] = Stability in artificial intestinal juice; type: physicochemical; settings: simulated gi fluid
Mus musculus [5] = assay: Toxicity in mouse H22 cells xenografted Kunming mouse assessed as signs of organ toxicity at 90 mg/kg, po qd for 19 days; type: organism-based; set-up: dose 90 mg/kg, route oral; settings: in vivo, 456 h
HCT-116 [6] = assay: Antiproliferative activity against human HCT116 cells after 48 hrs by MTT assay; type: functional, cell-based; settings: HCT-116, 48 h
How it was run: (§3)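 Cells kept in RPMI1640 with 10% FBS at 37 °C, 5% CO2. Cells were passaged into 96-well plates the day before dosing and left ≥4 h before compound addition. Exposure was 48 h, then 0.5% MTT for 4 h. Formazan was extracted with DMSO for 15 min and read at 570 nm. IC50 was derived from inhibition ratios; mean of three experiments.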

Mus musculus [7] = assay: Toxicity in human HCT116 cells xenografted BALB/c nu mouse assessed as signs of organ toxicity at 60 mg/kg, po qd for 19 days; type: organism-based, HCT-116; set-up: dose 60 mg/kg, route oral; settings: in vivo, 456 h
Histone deacetylase = assay: Inhibition of HDAC in human HeLa cell nuclear extracts using Boc-Lys (acetyl)-AMC as substrate after 30 mins by fluorescence assay; type: protein assay
How it was run: (§4)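 Enzyme (HeLa nuclear extract, HDAC6 or HDAC8) preincubated 5 min with a series of compound concentrations. Fluorogenic Boc-Lys(acetyl)-AMC substrate then added and incubated 37 °C for 30 min. Reaction stopped with developer containing trypsin and TSA, 20 min at 37 °C. Fluorescence read at ex 390/em 460 nm. Inhibition taken relative to control wells; IC50 from regression of concentration/inhibition data.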

Histone deacetylase 8 = molecular target: T1, Histone deacetylase 8 (Homo sapiens, UniProt Q9BY41); assay: Inhibition of HDAC8 using Boc-Lys (acetyl)-AMC as substrate after 30 mins by fluorescence assay; how it was run: as §4
T1 sequence (Q9BY41 whole entry): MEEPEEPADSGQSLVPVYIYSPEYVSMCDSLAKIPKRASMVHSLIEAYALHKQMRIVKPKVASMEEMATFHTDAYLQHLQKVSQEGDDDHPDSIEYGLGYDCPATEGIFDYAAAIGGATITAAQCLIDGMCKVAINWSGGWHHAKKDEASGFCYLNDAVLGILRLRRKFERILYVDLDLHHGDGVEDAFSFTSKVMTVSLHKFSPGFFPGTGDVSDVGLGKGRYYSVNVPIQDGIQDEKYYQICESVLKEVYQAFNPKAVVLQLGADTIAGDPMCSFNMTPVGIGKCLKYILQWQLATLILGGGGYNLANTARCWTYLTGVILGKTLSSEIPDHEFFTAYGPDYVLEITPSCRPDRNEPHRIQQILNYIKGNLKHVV

Mus musculus [8] = assay: Toxicity in human HCT116 cells xenografted BALB/c nu mouse assessed as change in body weight at 60 mg/kg, po qd for 19 days; type: organism-based, HCT-116; set-up: dose 60 mg/kg, route oral; settings: in vivo, 456 h; how it was run: as §1
Mus musculus [9] = assay: Toxicity in human MDA-MB-231 cells xenografted BALB/c nu mouse assessed as change in body weight at 90 mg/kg, po qd for 19 days; type: organism-based; set-up: dose 90 mg/kg, route oral; settings: in vivo, 456 h; how it was run: as §1
HCT-116 [10] = assay: Antitumor activity against human HCT116 cells xenografted in BALB/c nu mouse assessed as tumor growth inhibition at 60 mg/kg, po qd for 19 days relative to control; type: functional; how it was run: as §2
MDA-MB-231 [11] = assay: Antitumor activity against human MDA-MB-231 cells xenografted in BALB/c nu mouse assessed as tumor growth inhibition at 90 mg/kg, po qd for 19 days relative to control; type: functional
MDA-MB-231 [12] = assay: Cell cycle arrest in human MDA-MB-231 cells assessed as accumulation at G1 phase at 0.5 uM after 48 hrs using propidium iodide staining by flow cytometric analysis; type: functional, cell-based
How it was run: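 MDA-MB-231 cells were seeded at 4 × 10^5 per well and incubated overnight, then treated for 48 h. Cells were fixed overnight in 70% ethanol phosphate buffer and washed twice with PBS. They were treated with DNase-free RNase A (1 mg/mL) for 30 min, then stained with propidium iodide for 30 min in the dark at room temperature. DNA content was read by FACScan flow cytometry.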

[13] = molecular target: Aminopeptidase N (Homo sapiens) (UniProt P15144); assay: Inhibition of aminopeptidase N
HCT-116 [14] = assay: Antitumor activity against human HCT116 cells xenografted in BALB/c nu mouse assessed as tumor growth inhibition administered as po qd for 19 days relative to control; type: functional, organism-based; how it was run: as §2
Mus musculus [15] = assay: Toxicity in human MDA-MB-231 cells xenografted BALB/c nu mouse assessed as signs of organ toxicity at 90 mg/kg, ip qd for 19 days; type: organism-based; set-up: dose 90 mg/kg, route intraperitoneal; settings: in vivo, 456 h
Mus musculus [16] = assay: Toxicity in human MDA-MB-231 cells xenografted BALB/c nu mouse assessed as change in body weight at 60 mg/kg, ip qd for 19 days; type: organism-based; set-up: dose 60 mg/kg, route intraperitoneal; settings: in vivo, 456 h; how it was run: as §1
HCT-116 [17] = assay: Antitumor activity against human HCT116 cells xenografted in BALB/c nu mouse assessed as tumor growth inhibition at 90 mg/kg, po qd for 19 days relative to control; type: functional
MDA-MB-231 [18] = assay: Antiproliferative activity against human MDA-MB-231 cells after 48 hrs by MTT assay; type: functional, cell-based; settings: MDA-MB-231, 48 h; how it was run: as §3
Mus musculus [19] = assay: Toxicity in mouse H22 cells xenografted Kunming mouse assessed as change in body weight at 90 mg/kg, po qd for 19 days; type: organism-based; set-up: dose 90 mg/kg, route oral; settings: in vivo, 456 h
Mus musculus [20] = assay: Toxicity in human HCT116 cells xenografted BALB/c nu mouse assessed as signs of organ toxicity at 90 mg/kg, po qd for 19 days; type: organism-based, HCT-116; set-up: dose 90 mg/kg, route oral; settings: in vivo, 456 h
HeLa = assay: Antiproliferative activity against human HeLa cells after 48 hrs by MTT assay; type: functional, cell-based; how it was run: as §3
[21] = Mus musculus, HCT-116, 456 h, read-out: TGI

Sequence of 72 kDa type IV collagenase (Homo sapiens) (P08253 110-660 limits assumed): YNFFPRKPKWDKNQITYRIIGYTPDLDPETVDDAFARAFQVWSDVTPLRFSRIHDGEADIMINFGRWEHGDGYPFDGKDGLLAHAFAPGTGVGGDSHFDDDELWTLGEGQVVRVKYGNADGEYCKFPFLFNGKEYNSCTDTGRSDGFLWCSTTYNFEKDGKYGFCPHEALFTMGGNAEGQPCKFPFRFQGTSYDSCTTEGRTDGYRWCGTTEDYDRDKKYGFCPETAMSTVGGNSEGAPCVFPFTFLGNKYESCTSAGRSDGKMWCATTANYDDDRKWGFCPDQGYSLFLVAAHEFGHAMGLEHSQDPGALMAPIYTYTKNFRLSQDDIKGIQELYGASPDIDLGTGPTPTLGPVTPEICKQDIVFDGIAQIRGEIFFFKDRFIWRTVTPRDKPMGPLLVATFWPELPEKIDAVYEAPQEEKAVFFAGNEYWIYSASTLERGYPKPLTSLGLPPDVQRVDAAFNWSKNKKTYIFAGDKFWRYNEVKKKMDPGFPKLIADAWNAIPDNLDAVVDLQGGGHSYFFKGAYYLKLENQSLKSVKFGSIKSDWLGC
Sequence of Aminopeptidase N (Homo sapiens) (P15144 whole entry): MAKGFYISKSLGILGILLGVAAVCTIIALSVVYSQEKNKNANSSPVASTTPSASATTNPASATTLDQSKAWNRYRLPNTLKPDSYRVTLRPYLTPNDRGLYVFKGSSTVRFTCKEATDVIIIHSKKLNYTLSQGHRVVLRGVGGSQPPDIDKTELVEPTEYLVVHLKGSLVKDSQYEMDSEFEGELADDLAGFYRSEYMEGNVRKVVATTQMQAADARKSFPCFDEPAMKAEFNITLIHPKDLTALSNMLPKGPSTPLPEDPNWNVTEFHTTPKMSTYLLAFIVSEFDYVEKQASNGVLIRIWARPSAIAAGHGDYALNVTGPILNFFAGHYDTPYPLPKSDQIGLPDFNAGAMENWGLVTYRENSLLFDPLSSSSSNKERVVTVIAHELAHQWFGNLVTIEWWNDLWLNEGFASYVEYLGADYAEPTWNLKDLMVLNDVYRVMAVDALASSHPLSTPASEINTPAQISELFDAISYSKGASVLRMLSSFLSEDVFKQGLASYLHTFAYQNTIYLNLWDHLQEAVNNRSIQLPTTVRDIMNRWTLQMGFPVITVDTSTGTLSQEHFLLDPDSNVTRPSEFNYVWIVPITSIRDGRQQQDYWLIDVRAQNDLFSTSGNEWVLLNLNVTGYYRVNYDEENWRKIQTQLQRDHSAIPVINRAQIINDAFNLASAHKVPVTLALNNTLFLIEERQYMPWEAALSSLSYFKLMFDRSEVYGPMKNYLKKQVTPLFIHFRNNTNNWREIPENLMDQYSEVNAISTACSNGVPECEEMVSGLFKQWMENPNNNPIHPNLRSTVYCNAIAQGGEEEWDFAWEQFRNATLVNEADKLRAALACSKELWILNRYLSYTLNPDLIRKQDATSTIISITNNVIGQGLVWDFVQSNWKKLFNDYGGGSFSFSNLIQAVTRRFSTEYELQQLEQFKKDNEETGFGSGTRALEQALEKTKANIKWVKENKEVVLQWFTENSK

inhibition [1]: inactive
IC50 (MCF7): 3.2 µM
Stability [4]: Stable
IC50 (HCT-116 [6]): 0.77 µM
IC50 (Histone deacetylase): 0.052 µM
IC50 (Histone deacetylase 8): 0.146 µM
inhibition [13]: Active
IC50 (MDA-MB-231 [18]): 0.58 µM
IC50 (HeLa): 56.1 µM
SMILES: CC[C@H](C)[C@H](NC(=O)CC(C)(C)C)C(=O)N1Cc2cc(OCC(=O)NO)ccc2C[C@H]1C(=O)Nc1ccc(OC)cc1
Activity (Mus musculus [2]): Non-toxic
Activity (H22): Active
inhibition in vivo at 60 mg/kg (MDA-MB-231 [3]; Mus musculus, MDA-MB-231, ip, 456 h, read-out: TGI): 45%
T/C (MDA-MB-231 [3]): 62%
Activity (Mus musculus [5]): Non-toxic
Activity (Mus musculus [7]): Non-toxic
Activity (Mus musculus [8]): Non-toxic
Activity (Mus musculus [9]): Non-toxic
T/C (HCT-116 [10]): 85%
inhibition in vivo at 60 mg/kg (HCT-116 [10]; [21]): 32%
T/C (MDA-MB-231 [11]): 30%
inhibition in vivo at 90 mg/kg (MDA-MB-231 [11]; Mus musculus, MDA-MB-231, 456 h, read-out: TGI): 66%
Activity (MDA-MB-231 [12]): Active
TGI (HCT-116 [14]): Dose-dependent effect
Activity (Mus musculus [15]): Non-toxic
Activity (Mus musculus [16]): Non-toxic
T/C (HCT-116 [17]): 53%
inhibition in vivo at 90 mg/kg (HCT-116 [17]; [21]): 59%
Activity (Mus musculus [19]): Non-toxic
Activity (Mus musculus [20]): Non-toxic
